Only some compounds are listed: those with a hit (about 2.1% of all), similar ones and a draw of the others.
IMP-1 inh-1 – IMP-1 metallo-beta-lactamase inhibitors, primary screen, biochemical, epi-absorbance readout, Pseudomonas aeruginosa enzyme | hit rate 0.45% among 290,000 | inhibition, % at 5.6 µM | purified IMP-1, nitrocefin hydrolysis, epi-absorbance fluorescence;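 active = inhibition above the mean plus 3 SD of all compounds in the same screening run, cut at about 4.5% in these data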
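System: purified IMP-1; amount: IMP-1 0.2 nM before substrate addition; compound: single dose, 5.6 µM; times: 25 °C, 15 min preincubation, 25 min reaction; signal: Epi-absorbance via hydrolysed-nitrocefin quenching of white-plate fluorescence, 480/530 nm, EDTA stop; benchmarks: DMSO with and without IMP-1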
CRFR2-BP ag – agonists of CRF-BP/CRF-R2 complex, primary screen, cell-based, HEK293, calcium dye fluorescence, uHTS; CRF-binding protein / CRF receptor 2 complex (human); calcium dye fluorescence (FLIPR); percent of saturating CRF peptide response; activation, % at 13.2 µM; hit rate 0.46% among 350,000; AID 588473, 2011;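 active = activation of at least 50%, plus an integration ratio under a set limit after plate pattern correction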
TRPN1 ag – zebrafish TRPN1 channel agonists, primary screen, cell-based, HEK293, calcium fluorescence. HEK293 zebrafish TRPN1-YFP, Fluo-8 calcium fluorescence; 100% = response to 87 µM carbachol. activation, % at 3 µM. transient receptor potential cation channel N1 (TRPN1/NompC), Danio rerio. hit rate 0.18% among 220,000;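 active = activation above its plate's cutoff, the mean activation of test wells on that plate plus 3 SD, cut at about 19% in these data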
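Material: zebrafish TRPN1-YFP in HEK293 cells. Doses: one dose of 3 µM, 0.3% DMSO. Incubation: dye 1 h 37 °C plus 30 min RT. Measured by: intracellular calcium fluorescence with Fluo-8.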
VIM-2 inh – VIM-2 metallo-beta-lactamase inhibitors, primary screen, biochemical, epi-absorbance readout, Pseudomonas aeruginosa enzyme; purified VIM-2, nitrocefin hydrolysis, epi-absorbance fluorescence; inhibition, % at 5.6 µM; hit rate 0.89% among 290,000; AID 1527, 2009;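 active = inhibition above the mean of all tested compounds plus 3 SD, cutoff set per screening run, cut at about 7.5% in these data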;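 also: red hydrolysis product quenches plate fluorescence so inhibitors raise well fluorescence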
TRPML3 ag – human TRPML3 channel agonists, primary screen, cell-based, HEK293 TRPML3-YFP, Fluo-8 calcium fluorescence, 3 µM. activation, % at 3 µM. Mucolipin-3 (Homo sapiens), Q8TDD5. AID 1448, 2008. hit rate 0.29% among 220,000. 100% = the carbachol control signal;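 active = activation above its plate's cutoff, the mean activation of the plate's test wells plus 3 SD, cut at about 12% in these data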
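Test system: HEK293 cells stably carrying human TRPML3-YFP; Doses: single dose, 3 µM final nominal compound, 0.3% DMSO final; Schedule: dye loading 1 h 37 °C then 30 min ambient, 125 s read; Technique: Fluo-8 calcium fluorescence; Benchmarks: high control carbachol 87 µM, low control DMSO.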
CRFBP-R2 block – antagonists of CRF-BP/CRF-R2 complex, primary screen, cell-based, HEK293, calcium dye fluorescence, uHTS; CRF-induced calcium fluorescence; hit rate 0.59% among 350,000; inhibition, % at 11.8 µM;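 active = inhibition of the ligand-induced calcium signal above about 50% at the single tested concentration, limit read from the data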
IMP-1 inh-2 – IMP-1 metallo-beta-lactamase inhibitors, confirmation, selectivity assay for selective VIM-2 inhibitor project, biochemical, epi-absorbance readout, triplicate. shares compounds with VIM-2 inh. purified IMP-1, nitrocefin hydrolysis, epi-absorbance fluorescence. inhibition, % at 5.6 µM. 1,300 tested, under 10 active. AID 1856, 2009; call rule not given here
VIM-2 FRET inh – VIM-2 inhibitors in FRET format, confirmation, artefact control for selective VIM-2 inhibitor project, biochemical, epi-absorbance artifact exclusion. inhibition, % at 5.6 µM. AID 1857, 2009. purified VIM-2, CCF2 FRET substrate hydrolysis. shares compounds with VIM-2 inh. hit rate 23% among 1,300;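 active = inhibition above the mean of all tested compounds plus 3 SD, cut at about 19% in these data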
TEM-1 counter – TEM-1 serine beta-lactamase inhibitors, counter-screen for VIM-2 inhibitor project, biochemical, epi-absorbance, HTS; shares compounds with VIM-2 inh; Purified TEM-1, nitrocefin hydrolysis, epi-absorbance fluorescence; inhibition, % at 5.6 µM; hit rate 3% among 1,300; AID 1866, 2009;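 active = inhibition above that campaign's mean inhibition plus 3 SD, cut at about 0.46% in these data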
Target sequence (P62593 whole entry, looked up): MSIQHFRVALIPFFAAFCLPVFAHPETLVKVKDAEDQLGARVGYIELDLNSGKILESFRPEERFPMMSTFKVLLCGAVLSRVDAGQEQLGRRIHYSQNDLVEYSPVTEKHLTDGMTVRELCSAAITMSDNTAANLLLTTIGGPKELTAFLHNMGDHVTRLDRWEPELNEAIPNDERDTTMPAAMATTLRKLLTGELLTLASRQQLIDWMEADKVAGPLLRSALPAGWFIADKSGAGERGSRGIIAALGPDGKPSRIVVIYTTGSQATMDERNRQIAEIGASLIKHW
VIM-2 confirm 2 – VIM-2 metallo-beta-lactamase inhibitors, confirmation, biochemical, epi-absorbance, hits shared with IMP-1 screen; shares compounds with VIM-2 inh; purified VIM-2, nitrocefin hydrolysis; inhibition, % at 5.6 µM; hit rate 96% among 1,300; AID 2187, 2009;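 active = inhibition of the VIM-2 beta-lactamase enzyme above about 11% from the earlier first-round screen, limit read from the data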
Hits are given with their value; – = inactive; · = not tested or not shown.

SMILES | IMP-1 inh-1 | CRFR2-BP ag | TRPN1 ag | VIM-2 inh | TRPML3 ag | CRFBP-R2 block | IMP-1 inh-2 | VIM-2 FRET inh | TEM-1 counter | VIM-2 confirm 2
O=C(CCCN1C(=O)/C(=C/c2cccc(Br)c2)SC1=S)NCCCN1CCOCC1 | – | – | · | – | · | – | · | · | · | ·
Cc1cc(OCC(=O)NCc2ccncc2)c2c(C)c(C)c(=O)oc2c1 | – | – | · | 44 | · | – | – | – | – | 55
C=CCn1c(=N)c(C(=O)OCC)cc2c(=O)n3cccc(C)c3nc21 | – | · | – | 13 | – | · | – | – | – | 26
CC(C)N1CCc2c(sc(NC(=O)c3cc(-c4cccs4)nc4ccccc34)c2C(N)=O)C1 | – | – | – | 20 | – | – | – | – | – | 46
CN1CCN(C(=O)CSc2nc(-c3cccs3)ccc2C#N)CC1 | – | – | – | 28 | – | – | – | – | – | 50
CCc1nnc2c(N(C)S(=O)(=O)c3ccc(C)cc3)nc3ccccc3n12 | – | – | · | – | · | – | · | · | · | ·
CCOC(=O)N1CCN(C(=O)c2cc3c(=O)n4cccc(C)c4nc3s2)CC1 | – | – | · | 16.2 | · | – | – | – | – | 23.7
COc1ccc(C(=O)c2c[nH]cc2-c2ccccc2)cc1 | – | – | – | – | – | – | · | · | · | ·
CCc1nc2ccccc2n(CC)c1=O | – | – | – | – | – | – | · | · | · | ·
Cc1nc(C)c(/C(O)=C/c2nc3ccccc3oc2=O)s1 | – | – | – | 19 | – | – | – | – | – | –
C#CCOCCOCCOCCNc1nc(N2CCN(C(=O)CCCCCCCCCCNC(=O)[C@@H](CCC(=O)O)n3cc(CCCCCN)nn3)CC2)nc(N2CCN(C(=O)CCCCCCCCCCNC(=O)[C@H]([C@@H](C)CC)n3cc(CCCCCN)nn3)CC2)n1 | · | – | · | · | · | – | · | · | · | ·
CC(C)/C=C/C(=O)N1CCC(N2CCC(C(=O)NCC3CCCO3)CC2)CC1 (stereo not drawn) | · | – | · | · | · | – | · | · | · | ·
COC(=O)[C@H](Cc1ccccc1)NC(=O)Cn1cnc(C(=O)Nc2ccc(C)c(C)c2)n1 | · | – | · | · | · | – | · | · | · | ·
COc1ccc(NC(=O)C(=O)NNC(=O)c2cccs2)cc1 | – | – | – | – | – | – | · | · | · | ·
O=c1[nH]nc(-c2ccc(NCCO)c([N+](=O)[O-])c2)c2ccccc12 | – | – | · | 24.9 | · | – | – | – | – | 38.1
CCN(CC)CCCNc1nc2ccccc2c2nc(-c3ccncc3)nn12 | – | – | · | 27.9 | · | – | – | – | – | 37.1
CSS(=O)(=O)c1cccc2cccnc12 | – | – | – | 38.4 | – | – | – | – | – | 42.8
O=C(NNC(=O)c1csc(N2CCOCC2)n1)c1cccnc1 | · | – | · | · | · | – | · | · | · | ·
CC(C)Cc1ccc(CN2CCCC(NC(=O)CCN3CCCCC3=O)C2)cc1 (stereo not drawn) | – | – | · | – | · | – | · | · | · | ·
CN1CCCC1CCNc1ccc2oc3ccccc3c(=O)c2c1 (stereo not drawn) | – | – | · | 16 | · | – | – | – | – | 18
Cc1ccccc1C(=O)Nc1nnc(SCC(=O)NCc2ccco2)s1 | – | – | · | 52 | · | – | – | 75 | – | 61
CCOc1cc(N2CCOCC2)c(OCC)cc1NC(=O)c1ccc(-n2ccnc2)c([N+](=O)[O-])c1 | – | – | · | 68 | · | – | – | – | – | 75
CCN1CCN(CC(O)COc2ccc3c(C)cc(=O)oc3c2)CC1 (stereo not drawn) | – | – | – | 15.5 | – | – | – | – | – | 23.4
CCc1n[nH]c(=S)n1/N=C/c1ccc(NC(C)=O)cc1 | – | – | – | 23 | – | – | – | 61 | – | 46
CCc1cc(=O)oc2c(C)c(OC(C)C(=O)NCCCn3ccnc3)ccc12 (stereo not drawn) | – | – | · | 19.5 | · | – | – | – | – | 30.3
SMILES | IMP-1 inh-1 | CRFR2-BP ag | TRPN1 ag | VIM-2 inh | TRPML3 ag | CRFBP-R2 block | IMP-1 inh-2 | VIM-2 FRET inh | TEM-1 counter | VIM-2 confirm 2
COc1ccc(CCC(C)N2CCC(CO)(Cc3ccccc3)CC2)cc1 (stereo not drawn) | – | – | · | – | · | – | · | · | · | ·
CSc1nc(C)c2c(n1)N(c1ccc(O)cc1)CC2 | – | – | – | 15.9 | – | – | – | – | – | 27.4
CCCNC(=O)COc1ccc(-c2nn(C)c(=O)c3ccccc23)cc1 | – | – | · | 13 | · | – | – | – | – | 20
Cc1ccc2nc3c(c(Nc4ccc(O)cc4)c2c1)CCC3 | – | – | · | 19 | · | – | – | – | – | 32
O=C(CSc1ccc(-c2cccs2)nn1)NCCc1ccccc1 | – | – | – | – | – | – | · | · | · | ·
CSc1sc(C(=O)NC(=O)NCc2ccncc2)c(C)c1-c1ccon1 | – | – | – | 32 | – | – | – | – | – | 42
Cc1ccc(CNC(=O)C2CCCN(c3nc4ccccc4o3)C2)cc1 (stereo not drawn) | – | – | – | – | – | – | · | · | · | ·
O=C1C(=O)c2c(ccc3ccccc23)-c2ccccc21 | · | – | · | · | · | – | · | · | · | ·
O=C(Cc1cccs1)N1CCN(S(=O)(=O)c2ccc(F)c(F)c2)CC1 | · | – | · | · | · | – | · | · | · | ·
CCNC(=S)N(Cc1ccco1)Cc1cc2cc(OCC)ccc2[nH]c1=O | – | – | – | – | – | – | · | · | · | ·
Cc1ccc(C)c(N(CC(=O)NCc2ccco2)C(=O)CNS(=O)(=O)c2ccccc2)c1 | – | – | · | – | · | – | · | · | · | ·
Cc1sc2ncnc(NCCCn3ccnc3)c2c1C | – | – | – | 20.7 | – | – | – | – | – | 34.3
Cc1ccc(S(=O)(=O)N2CCC(C(=O)OCC(=O)N(Cc3ccccc3)C(C)(C)C)CC2)cc1C | · | – | · | · | · | – | · | · | · | ·
COc1ccc(-c2ccc(CNCc3ccccn3)o2)cc1Cl | – | · | · | 55 | · | · | – | – | – | 67
